Bioassay records (PubChem BioAssay)
HIF activator = HIF pathway transcriptional activators, primary screen, cell-based, U2OS HRE-luciferase, luminescence | U2OS HRE-luciferase reporter; normalized: DMSO 0%, desferrioxamine 100% | activation, % at 7.5 µM (by protocol) | 300,000 compounds, 0.32% hits;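 active = mean activation of at least 10% of the iron chelator positive control signal, with at least half of replicates also reaching 10%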
FXN GAA850 act = FXN promoter activators, primary screen, cell-based, luciferase luminescence, HEK293 lucGAA850; AID 540364, 2011; HEK293 lucGAA850 FXN promoter luciferase reporter, 24 h; percent of 10 µM SAHA response; 360,000 compounds, 0.56% hits; activation, % at 6 µM;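 active = activation above the average of all compounds screened plus 3 SD, cutoff fixed separately per campaign, cut at about 7.5% in these data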
Hsp70 activator = Hsp70 transcriptional activators, primary screen, cell-based, HeLa, Hsp70 promoter luciferase, luminescence, 10 µM. HeLa Hsp70 promoter luciferase reporter; scaled: vehicle 0, proteasome-inhibitor control 100%. activation, % at 10 µM. 200,000 compounds, 0.04% hits;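 active = activation above the mean across all tested compounds plus 3 SD, cutoff set per campaign, cut at about 5.5% in these data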
H9c2 TAG inh = inhibitors of triacylglycerol accumulation, primary screen, cell-based, uHTS, fluorescence, H9c2; AID 651582, 2012; 230,000 compounds, 0.66% hits; inhibition, % at 12.5 µM; H9c2 cells, Nile Red lipid (TAG) fluorescence; cells loaded with 200 µM oleic acid;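 active = pattern-corrected inhibition of lipid staining of at least 50% with the nuclear-stain viability signal not falling by more than 50%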
Rad51 HR inh = human RAD51 strand exchange inhibitors, primary screen, biochemical, fluorescence; DNA repair protein RAD51 homolog 1 (Homo sapiens), Q06609; hRad51 DNA strand exchange, fluorescence dequenching; inhibition, % at 10 µM; 200,000 compounds, 0.085% hits; AID 1385, 2008;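 active = inhibition above 40% at the single screening dose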
Target sequence (Q06609 whole entry, looked up): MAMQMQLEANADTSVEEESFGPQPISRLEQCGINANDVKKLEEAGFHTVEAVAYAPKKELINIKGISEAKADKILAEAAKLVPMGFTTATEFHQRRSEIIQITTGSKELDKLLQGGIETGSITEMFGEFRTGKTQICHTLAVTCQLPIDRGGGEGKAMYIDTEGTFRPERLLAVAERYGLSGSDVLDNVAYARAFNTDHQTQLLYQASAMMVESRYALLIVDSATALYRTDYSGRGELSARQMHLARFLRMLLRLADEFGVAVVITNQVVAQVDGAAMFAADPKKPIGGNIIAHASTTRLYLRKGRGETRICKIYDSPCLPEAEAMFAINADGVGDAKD
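Material: hRad51 filaments on single-stranded DNA; Reagent: Donor/quencher-labelled 47-bp dsDNA substrate; Compound: 10 µM final, single point; Schedule: 37 °C 15-min filament assembly, 30-min compound preincubation, 15-min exchange; Technique: FRET fluorescence, excitation 485 nm, emission 520 nm; Benchmarks: control wells and blank wells on each plate.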
ABHD5-PLIN5 inh = ABHD5-PLIN5 interaction inhibitors, primary screen, cell lysate, split luciferase complementation, luminescence. 360,000 compounds, 0.78% hits. Perilipin-5 (Homo sapiens) + 1-acylglycerol-3-phosphate O-acyltransferase ABHD5 (Homo …. Split G. princeps luciferase complementation, 4 h. inhibition, % at 4 µM;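 active = inhibition above the mean inhibition across every tested compound plus 3 SD, cut at about 22% in these data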
Numbers stand for hits; - = inactive; . = no result given. Only some compounds are listed: those with a hit (about 1.9% of all), similar ones and a draw of the others.

SMILES	HIF activator	FXN GAA850 act	Hsp70 activator	H9c2 TAG inh	Rad51 HR inh	ABHD5-PLIN5 inh
Cc1cc2nc(-c3ccco3)c(Cc3cccc(Cl)c3)n2c(C)c1Br	.	.	.	.	.	26
O=C(NCC(=O)N(CCN1CCOCC1)C(C(=O)NC1CCCC1)c1ccccc1)c1cccs1 (stereo unspecified)	-	-	-	-	-	-
COc1ccc(NC(=O)Cc2ccccc2)cn1	-	-	-	-	-	-
CCC[C@@H](CN1CCC[C@H]1CN1C(N)=NC[C@H]1CC(C)C)N1C[C@@H]([C@H](C)CC)N(CCc2ccc(Cl)c(Cl)c2)C1=N	.	-	.	-	.	-
C#CCOCCOCCOCCNc1nc(N2CCN(C(=O)CCCCCCCCCCNC(=O)Cn3cc(CCCCCN)nn3)CC2)nc(N2CCN(C(=O)CCCCCCCCCCNC(=O)[C@@H]([C@H](C)O)n3cc(C)nn3)CC2)n1	.	-	.	-	.	34.1
CC(NC(=O)C12CC3CC(CC(O)(C3)C1)C2)c1ccc(Cl)cc1Cl (stereo unspecified)	16.0	-	.	.	.	-
O=C(CSc1nnc(CNc2ccc(F)cc2)n1Cc1ccco1)NC1CC1	-	-	-	-	-	22.1
O=C(CN1CCN(C(c2ccccc2)c2ccccc2)CC1)N1CCOCC1	-	-	-	.	-	-
Cc1cc(C(=O)N/N=C/c2cc(Br)c(Br)o2)n[nH]1	-	-	.	.	.	-
N#CCCN1CCCc2cc(N=Nc3ccc(C(F)(F)F)cc3)ccc21	-	-	.	57.3	-	-
COc1ccccc1Cc1c(-c2ccco2)nc2cc(C)c(Br)c(C)n12	.	.	.	.	.	58
Cc1[nH]n(-c2ccccc2)c(=O)c1C(C[N+](=O)[O-])c1ccc(Br)cc1 (stereo unspecified)	-	-	-	-	-	-
COc1ccc(S(=O)(=O)N2c3ccc(F)cc3CCC2C)cc1 (stereo unspecified)	-	-	.	-	.	-
C#CCOCCOCCOCCNc1nc(N2CCN(C(=O)[C@H](CCCCN)n3cc([C@@H](N)CC(C)C)nn3)CC2)nc(N2CCN(C(=O)[C@H](Cc3cc4ccccc4[nH]3)n3cc([C@@H](N)Cc4ccc(O)cc4)nn3)CC2)n1	-	-	-	-	-	25
CC(/C=N/NC(=O)NC1CCCCC1)=C\c1ccccc1	-	-	-	-	-	-
OCCC1CN(Cc2ccccc2-c2ccco2)CCN1C1CCCC1 (stereo unspecified)	-	-	-	-	-	-
Oc1cccc(/C=N/NC(=S)Nc2cccnc2)c1O	14.1	-	-	.	-	-
CCN(CC(=O)NCCc1ccc(F)cc1)Cc1nc2ccccc2c(=O)[nH]1	-	-	.	-	46	-
Nc1nc(CCl)nc(Nc2cccc3ccccc23)n1	-	-	.	81.0	-	-
O=C(O)c1ccc2cccc(O)c2n1	40.3	-	.	-	-	-
C[C@H]1CN([C@@H](C)CO)C(=O)c2cc(Br)cnc2O[C@@H]1CN(C)S(=O)(=O)c1cn(C)cn1	.	-	.	-	.	-
COc1ccc(CCN(Cc2cc3cccc(C)c3n3nnnc23)C(=O)c2ccncc2)cc1OC	-	.	-	.	-	.
Cc1cccc(N(Cc2ccccc2)C(=O)CCl)c1	-	-	-	68	-	-
CCC(=O)NC(c1ccc(Cl)cc1Cl)c1ccc2cccnc2c1O (stereo unspecified)	102	-	.	55	.	-
O=c1oc(-c2ccc(Cl)cc2[N+](=O)[O-])nc2ccccc12	.	-	.	-	.	-
SMILES	HIF activator	FXN GAA850 act	Hsp70 activator	H9c2 TAG inh	Rad51 HR inh	ABHD5-PLIN5 inh
CC[C@@H](C)[C@@H]1CN([C@@H](CN2CCC[C@H]2CN2C(N)=NC[C@H]2CC(C)C)C(C)C)C(=N)N1CCc1ccc(Cl)c(Cl)c1	.	-	.	-	.	-
N#Cc1ccc(C(C(=O)NC2CCCCC2)n2c(=O)c(-c3ccccc3)nc3ccccc32)cc1 (stereo unspecified)	.	.	.	.	.	-
Cc1ccc2[nH]c3c(=O)n(CC(=O)NCCCN(C)Cc4ccccc4)ncc3c2c1	66.3	-	.	.	.	-
Cc1onc(-c2c(Cl)cccc2Cl)c1C(=O)Nn1cnnc1	-	-	-	-	43.7	-
N#Cc1ccc(-c2csc(NNC(=O)c3ccc(Br)cc3)n2)cc1	9.7	-	-	-	-	-
CS(=O)(=O)c1ccc(Cl)c(NC(=O)CCc2ccccc2)c1	-	-	-	-	-	-
